Sampled rows, rich in hits. Any-hit rate of the full collection: about 2.4%.
Ecoli rRNA inh: inhibits bacterial ribosomal RNA function over humanized ribosomes; E. coli WT GFP vs humanized-ribosome RFP mutants, fluorescence, 24 h; hits give low values; DMSO median 0, no signal -100; GFP signal change (wild-type ribosome), % (concentration not given with the values); 350,000 compounds, 1.6% hits;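 active = significant combined selectivity score with lowered wild-type GFP, culture density cut under 30%, mutant RFP and density less affected; inactive = any of these conditions unmet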
LGR2 inh: inhibitors of bursicon-induced Drosophila LGR2 receptor cAMP signaling | inhibition, % at 9.99 µM | 380,000 compounds, 0.35% hits | HEK293 LGR2, CRE-luciferase, bursicon-stimulated, 4 h;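 active = drop in luminescence signal, shown as inhibition above about 50% in the replicate tests, limit read from the data, passing the limit was not always enough; inconclusive = probably only some replicates passing the limit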;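 note: agonist challenge used bursicon conditioned medium at about half maximal strength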
EWS-Fli block: inhibitors of EWS/Fli oncoprotein transcriptional activity; 350,000 compounds, 0.67% hits; inhibition, % at 12.6 µM; A673 NR0B1-luciferase reporter, viability-normalised;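 active = mean inhibition of at least 50% after viability correction, with every replicate also passing that limit; inconclusive = mean reaches 50% but only one of two replicates passes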;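 note: firefly luciferase signal divided by Alamar Blue viability fluorescence both relative to DMSO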
E-selectin induc: induces E-selectin expression in human endothelial cells; P16581; HUVEC E-selectin immunofluorescence imaging; normalized: neutral wells 0, TNF-alpha wells 100; activation, % at 7.58 µM; 260,000 compounds, 0.37% hits;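 active = mean E-selectin-positive cell signal at least 10% of the positive control, reached in at least 60% of replicates, without over 20% cell loss; inconclusive = no rule given, readout overlaps actives, possibly toxicity-flagged; inactive = the rest, including those meeting only one limit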
Target sequence (P16581 whole entry, looked up): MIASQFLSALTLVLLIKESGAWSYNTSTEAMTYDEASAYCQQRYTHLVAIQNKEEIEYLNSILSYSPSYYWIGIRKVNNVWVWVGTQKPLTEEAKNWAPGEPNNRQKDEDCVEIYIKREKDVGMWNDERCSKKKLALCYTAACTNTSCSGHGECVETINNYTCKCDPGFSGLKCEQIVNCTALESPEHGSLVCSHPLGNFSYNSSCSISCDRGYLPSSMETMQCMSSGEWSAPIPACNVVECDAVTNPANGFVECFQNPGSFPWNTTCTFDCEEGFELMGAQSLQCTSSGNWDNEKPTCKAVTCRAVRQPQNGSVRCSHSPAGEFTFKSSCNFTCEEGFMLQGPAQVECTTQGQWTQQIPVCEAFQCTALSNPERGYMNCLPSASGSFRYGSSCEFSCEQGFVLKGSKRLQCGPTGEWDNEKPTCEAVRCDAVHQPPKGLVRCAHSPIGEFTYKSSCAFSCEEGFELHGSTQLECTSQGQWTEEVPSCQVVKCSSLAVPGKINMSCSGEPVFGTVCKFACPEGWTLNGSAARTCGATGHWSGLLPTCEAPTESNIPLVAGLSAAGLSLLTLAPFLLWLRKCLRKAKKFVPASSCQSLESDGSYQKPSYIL
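Test system: HUVEC; input: 3,000 HUVEC/well; measured by: immunofluorescence imaging; read-out: % PE-positive cells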
HepG2 cytotox: kills or reduces viability of HepG2 cells; activity change, negative = cytotoxicity, unspecified at 26 µM; AID 743480; ATP luminescence, 72 h; 30 tested, under 10 active; shares compounds with Ecoli rRNA inh;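 active = compounds whose fitted half-maximal signal-loss concentration is at most twice their highest valid dose; inconclusive = flat curve with 30 to 70% signal loss, or poor fit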
AID977621: growth inhibition of wild-type GFP E. coli, dose response, H69 mutant RFP, cherry-pick; shares compounds with Ecoli rRNA inh; E. coli wild-type GFP strain growth, fluorescence, 24 h; activity change, negative = inhibition at 50 µM; 1,900 tested, under 10 active; AID 977621;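 active = Wild-type ribosome reporter drop at least double the humanized mutant ribosome reporter drop, growth loss under a set limit; inconclusive = no clear call, values can overlap the other calls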;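 note: wild-type GFP and H69 mutant RFP strains grown together 50/50 in each well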
AID977628: E. coli growth inhibition, wild-type GFP versus h24 humanized RFP strain, dose response, h24 mutant RFP vs wild-type GFP, cherry-pick. shares compounds with Ecoli rRNA inh. E. coli WT GFP strain growth, fluorescence, 24 h. activity change, negative = inhibition at 50 µM. 1,900 tested, under 10 active;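 active = compound lowering the normal-ribosome reporter at least twice as much as the humanized-ribosome reporter, growth loss under a set limit; inconclusive = no clear call, values can overlap the other calls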;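 note: wild-type GFP and h24 humanized RFP strains co-cultured 1 to 1 per well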
Numbers stand for hits; 0 = inactive; ? = inconclusive; - = not tested or not shown.

SMILES	Ecoli rRNA inh	LGR2 inh	EWS-Fli block	E-selectin induc	AID977621	AID977628	others
C[C@H]1CN([C@@H](C)CO)C(=O)Cc2cc(NC(=O)Nc3ccc4c(c3)OCO4)ccc2O[C@@H]1CN(C)C(=O)Nc1ccc2c(c1)OCO2	0	0	0	0	-	-
O=C(C1CCOCC1)N1CC(=O)N2[C@@H](CO)[C@@H](c3ccc(C#CC4CCCC4)cc3)[C@@H]2C1	0	0	0	-	-	-
Cc1cccc(-c2ccc([C@H]3[C@@H](CO)N4CCCCN(S(=O)(=O)c5ccccc5C)C[C@@H]34)cc2)c1	0	0	0	0	0	0
COc1ccc(OC)c(-c2csc(NC(=O)C3COc4ccccc4O3)n2)c1 (stereo not given)	-23	0	0	-	0	-
COc1ccc(Cl)cc1NC(=O)C1Cc2ccccc2CN1S(C)(=O)=O (stereo not given)	-20	0	0	-	-	0
COCC(=O)Nc1ccc2c(c1)[C@@H]1C[C@@H](CC(=O)N3CCN(C)CC3)O[C@@H](CO)[C@@H]1O2	0	0	0	0	-	-
O=C(c1ccc(N2CCCCC2)c([N+](=O)[O-])c1)N1CCN(c2ccccn2)CC1	-21	0	0	0	-	?
CC1CCc2c(sc3ncn4c(SCC(=O)NCc5ccco5)nnc4c23)C1 (stereo not given)	-20	0	0	-	0	0
CS(=O)(=O)c1ccc(Cl)c(NC(=O)COC(=O)c2c(Cl)cccc2Cl)c1	-26	0	0	0	0	0
O=C(Nc1cccc(F)c1)N1C[C@@H]2[C@H](c3ccccc31)[C@H](CO)N2C(=O)Cc1ccccn1	-18	0	0	0	0	0
CCN(c1ccccc1)S(=O)(=O)c1cccc(C(=O)NCC(c2cccs2)N(C)C)c1 (stereo not given)	-24	0	0	0	-	?
Cc1onc(-c2ccccc2Cl)c1C(=O)N1CCN(Cc2ccc3c(c2)OCO3)CC1	-20	0	0	-	0	0
N/C(Cc1nc(-c2ccc(Br)cc2)cs1)=N\O	0	0	0	0	-	-
CN(C)S(=O)(=O)N1CCN(c2ccccc2Cl)CC1	-21	0	0	-	0	0
COc1ccc(NC(=O)Nc2ccc3c(c2)C(=O)N([C@H](C)CO)C[C@H](C)[C@@H](CN(C)S(C)(=O)=O)OCCCC[C@@H](C)O3)cc1	0	0	0	0	-	-
COc1cccc(OC)c1C(=O)NC(=S)Nc1ccc2c(c1)Cc1ccccc1-2	0	0	-	-	-	-
CO[C@@H]1CN(C)C(=O)c2ccc(NC(=O)C3CC3)cc2OC[C@@H](C)N(CCC(F)(F)F)C[C@H]1C	0	0	0	0	-	-
C/C(=N\NC1=NCCN1)c1ccc(N)c([N+](=O)[O-])c1	0	0	0	0	-	-
C[C@@H]1CN([C@H](C)CO)C(=O)c2cc(NC(=O)Nc3ccc(F)cc3)ccc2O[C@H]1CN(C)Cc1ccc(-c2ccccc2)cc1	0	0	0	0	-	-
O=C(Nc1ccc(C(=O)N2CCOCC2)cc1)C1CCCC1	-4.4	0	0	0	0	0
CC(=O)Nc1ccc(S(=O)(=O)Nc2ccc(C)c([N+](=O)[O-])c2)cc1	-26	0	0	0	-	?
C[C@@H]1CN([C@@H](C)CO)C(=O)c2cc(NC(=O)Nc3ccc(C(F)(F)F)cc3)ccc2O[C@H]1CN(C)Cc1ccc(Cl)c(Cl)c1	0	0	0	0	-	-
COc1ccc(CNC(=O)C[C@@H]2C[C@H]3c4cc(NS(C)(=O)=O)ccc4O[C@H]3[C@@H](CO)O2)cc1	0	0	0	0	-	-
CCC(=O)N1CCC2(CC1)CN(CC1CCCCC1)[C@@H](CO)c1c2c2ccc(OC)cc2n1C	0	0	0	0	-	-
C[C@@H]1CN([C@@H](C)CO)C(=O)c2cc(NS(=O)(=O)c3cn(C)cn3)ccc2O[C@@H](C)CCCCO[C@H]1CN(C)S(=O)(=O)c1ccc(Cl)cc1	0	0	0	0	-	-
SMILES	Ecoli rRNA inh	LGR2 inh	EWS-Fli block	E-selectin induc	AID977621	AID977628	others
CCC(=O)N1C[C@@H](C)[C@H](OC)CN(C)C(=O)c2ccc(NC(=O)C3CC3)cc2OC[C@@H]1C	0	0	0	0	-	-
O=C1N[C@@H](Cc2ccccc2)COC(=O)[C@H](Cc2ccc(F)cc2)C/C=C\C[C@H]1CC(=O)N(CCO)Cc1ccccc1	-19	0	0	-	-	?
O=S(=O)(Cc1ccccc1)N1CCCCN2[C@@H](CO)[C@@H](c3ccc(-c4cccnc4)cc3)[C@@H]2C1	-28	0	0	0	0	?
COc1ccc(CNC(=O)C[C@@H]2C=C[C@@H](NC(=O)Nc3ccc4c(c3)OCO4)[C@@H](CO)O2)cc1	0	0	0	0	-	-
O=C(C[C@@H]1C=C[C@@H](NC(=O)Nc2ccc(F)cc2)[C@@H](CO)O1)NCc1ccccn1	0	0	0	0	-	-
O=C(Cc1cccc(NC(=O)C2CCN(C(=O)C3CCCCC3)CC2)c1)Nc1cccc(C(=O)N2CCCC2)c1	-22	0	0	0	0	-
COCc1ccc(C(=O)N2CCCC(C(=O)c3ccc(Cl)cc3C)C2)o1 (stereo not given)	-26	0	-	-	0	0
Cc1cccc(-c2ccc([C@H]3[C@@H](CO)N4CCCCN(S(=O)(=O)c5ccccc5C)C[C@H]34)cc2)c1	0	0	0	0	0	-
Cc1ccc2c(c1C)OC(=O)CC2c1ccccc1 (stereo not given)	-27	0	0	0	-	?
CC(/C=N\N1CCN(Cc2ccc(C)cc2)CC1)=C\c1ccccc1	0	0	0	-	-	-
CC(C)C[C@@H]1NC(=O)[C@H](Cc2ccccc2)N(C)C(=O)[C@H](C)NC(=O)c2ccccc2NC(=O)[C@H](Cc2ccc(O)cc2)N(C)C1=O	-	0	0	-	-	-
CCN(CC)CCn1c2ccccc2c2nc3ccc([N+](=O)[O-])cc3cc21	-25	0	0	-	-	-	HepG2 cytotox=0
COc1ccc2cc(CO)c3cc(OC)c(OC)cc3c2c1	-28	0	0	-	0	-
Cc1ccc(CC2C(=O)N(c3cc(Cl)ccn3)C(=O)C2C)cc1 (stereo not given)	-20	0	0	-	0	?
CC(=O)N1[C@H](CO)[C@@H](c2ccc(C3=CCCC3)cc2)[C@H]1CNC(=O)CN(C)C	0	0	0	0	-	-
C[C@@H]1CN([C@@H](C)CO)C(=O)c2cc(C3=CCCC3)cnc2O[C@@H]1CN(C)Cc1ccccc1F	-	-	0	-	-	-
O=C1NC(CCc2ccccc2)C(=O)N1Cc1cccc2ccccc12 (stereo not given)	-21	0	0	0	0	-
O=C(O)C[C@@H]1CC[C@@H]2[C@H](COC[C@@H](O)CN2S(=O)(=O)c2ccc(F)cc2)O1	0	0	-	0	-	-
CCOC(=O)CSc1nc2c(sc(=S)n2-c2ccc(OCC)cc2)c(=O)[nH]1	-	-	0	0	-	-
Cc1c(Cc2ccccc2)sc(NC(=O)Cc2ccccc2)c1C(N)=O	-18	0	-	-	0	0
O=S(=O)(c1cnc(Cl)c(Br)c1)N1CCc2ccccc21	0	0	0	0	-	-
Cc1cc(C)c(OCCNC(=O)c2ccccc2Sc2ccccc2C#N)c(C)c1	-25	0	0	0	-	-	HepG2 cytotox=0
